Activity calls are given as the source filed them. The rule behind the calls is not given here.

Data set [1] addresses Cytochrome P450 3A4 (Homo sapiens, UniProt P08684). Description: Competitive inhibition of CYP3A4 (unknown origin). Format: ADME.
The nature of data set [2]: Genotoxicity in Salmonella typhimurium TA100 by Ames test. It is filed as toxicity. The conditions noted are these: salmonella enterica subsp. enterica serovar […].
In data set [3] the target is T1, Cytochrome P450 1A2 (Homo sapiens, UniProt P05177).
T1 sequence (P05177 whole entry): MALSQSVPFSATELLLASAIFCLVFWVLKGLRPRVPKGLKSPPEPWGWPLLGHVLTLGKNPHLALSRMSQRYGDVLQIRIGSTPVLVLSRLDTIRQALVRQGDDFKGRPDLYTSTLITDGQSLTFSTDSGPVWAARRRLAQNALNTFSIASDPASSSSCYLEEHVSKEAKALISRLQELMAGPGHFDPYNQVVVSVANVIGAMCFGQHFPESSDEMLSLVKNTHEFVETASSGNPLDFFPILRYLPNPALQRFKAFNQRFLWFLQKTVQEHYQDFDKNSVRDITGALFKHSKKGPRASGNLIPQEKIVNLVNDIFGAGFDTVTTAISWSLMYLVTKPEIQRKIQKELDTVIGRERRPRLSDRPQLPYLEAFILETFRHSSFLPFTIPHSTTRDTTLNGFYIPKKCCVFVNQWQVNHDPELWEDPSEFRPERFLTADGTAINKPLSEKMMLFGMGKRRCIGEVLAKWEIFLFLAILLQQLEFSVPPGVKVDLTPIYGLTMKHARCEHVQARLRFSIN
Kind of data set: Competitive inhibition of CYP1A2 (unknown origin). It is filed as ADME.

A short description of data set [4]: AUC (0 to 24 hrs) in nude mouse xenografted with tamoxifen-resistant human MCF7 cells at 100 mg/kg, po daily for 28 days measured on day 28 post last dose. It is filed as ADME, organism-based. Also noted: time < 24 hr, dose 100 mg/kg, route oral. The conditions noted are these: in vivo. The essentials: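 Tamoxifen-resistant MCF-7 xenograft mice carrying subcutaneous 0.72 mg estradiol pellets. Plasma pharmacokinetics sampled on day 28 of the study, at take-down.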

Data set [5] concerns the target Voltage-gated inwardly rectifying potassium channel KCNH2 (Homo sapiens, UniProt Q12809). Description: Inhibition of human ERG by patch clamp method.
Data set [6] deals with T2, Progesterone receptor (Homo sapiens) (UniProt P06401).
T2 sequence (whole entry): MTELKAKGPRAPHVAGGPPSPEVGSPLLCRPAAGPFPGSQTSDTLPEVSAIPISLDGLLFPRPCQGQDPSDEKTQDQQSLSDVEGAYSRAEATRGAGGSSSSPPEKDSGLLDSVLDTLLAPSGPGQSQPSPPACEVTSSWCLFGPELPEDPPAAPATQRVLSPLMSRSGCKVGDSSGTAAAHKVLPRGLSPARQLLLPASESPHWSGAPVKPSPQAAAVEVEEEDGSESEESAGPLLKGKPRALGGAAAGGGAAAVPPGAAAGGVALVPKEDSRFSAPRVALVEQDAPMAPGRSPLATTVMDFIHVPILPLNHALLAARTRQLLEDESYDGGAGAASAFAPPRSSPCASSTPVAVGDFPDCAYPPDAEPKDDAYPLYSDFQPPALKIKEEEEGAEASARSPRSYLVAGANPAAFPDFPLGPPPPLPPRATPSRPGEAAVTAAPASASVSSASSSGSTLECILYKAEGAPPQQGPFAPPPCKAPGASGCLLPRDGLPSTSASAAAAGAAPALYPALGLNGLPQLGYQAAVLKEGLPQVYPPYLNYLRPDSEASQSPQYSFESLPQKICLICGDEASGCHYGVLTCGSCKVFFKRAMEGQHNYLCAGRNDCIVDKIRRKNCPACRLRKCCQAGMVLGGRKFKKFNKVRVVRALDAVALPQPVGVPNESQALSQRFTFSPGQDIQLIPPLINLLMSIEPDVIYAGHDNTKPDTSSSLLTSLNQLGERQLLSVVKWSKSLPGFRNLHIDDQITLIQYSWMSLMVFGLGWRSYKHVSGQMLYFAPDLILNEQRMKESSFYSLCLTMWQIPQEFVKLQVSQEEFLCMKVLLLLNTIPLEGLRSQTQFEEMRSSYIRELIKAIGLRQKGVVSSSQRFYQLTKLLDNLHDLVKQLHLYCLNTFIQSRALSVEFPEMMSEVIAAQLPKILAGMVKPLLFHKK
Description: Agonist activity at PR-A (unknown origin) by transcriptional reporter assay.

The target in data set [7] is T2, Progesterone receptor (Homo sapiens). Description: Antagonist activity at PR-A (unknown origin) by transcriptional reporter assay.
Data set [8] has the same target. Kind of data set: Antagonist activity at PR-B (unknown origin) by transcriptional reporter assay.

Sequence of Voltage-gated inwardly rectifying potassium channel KCNH2 (Q12809 whole entry): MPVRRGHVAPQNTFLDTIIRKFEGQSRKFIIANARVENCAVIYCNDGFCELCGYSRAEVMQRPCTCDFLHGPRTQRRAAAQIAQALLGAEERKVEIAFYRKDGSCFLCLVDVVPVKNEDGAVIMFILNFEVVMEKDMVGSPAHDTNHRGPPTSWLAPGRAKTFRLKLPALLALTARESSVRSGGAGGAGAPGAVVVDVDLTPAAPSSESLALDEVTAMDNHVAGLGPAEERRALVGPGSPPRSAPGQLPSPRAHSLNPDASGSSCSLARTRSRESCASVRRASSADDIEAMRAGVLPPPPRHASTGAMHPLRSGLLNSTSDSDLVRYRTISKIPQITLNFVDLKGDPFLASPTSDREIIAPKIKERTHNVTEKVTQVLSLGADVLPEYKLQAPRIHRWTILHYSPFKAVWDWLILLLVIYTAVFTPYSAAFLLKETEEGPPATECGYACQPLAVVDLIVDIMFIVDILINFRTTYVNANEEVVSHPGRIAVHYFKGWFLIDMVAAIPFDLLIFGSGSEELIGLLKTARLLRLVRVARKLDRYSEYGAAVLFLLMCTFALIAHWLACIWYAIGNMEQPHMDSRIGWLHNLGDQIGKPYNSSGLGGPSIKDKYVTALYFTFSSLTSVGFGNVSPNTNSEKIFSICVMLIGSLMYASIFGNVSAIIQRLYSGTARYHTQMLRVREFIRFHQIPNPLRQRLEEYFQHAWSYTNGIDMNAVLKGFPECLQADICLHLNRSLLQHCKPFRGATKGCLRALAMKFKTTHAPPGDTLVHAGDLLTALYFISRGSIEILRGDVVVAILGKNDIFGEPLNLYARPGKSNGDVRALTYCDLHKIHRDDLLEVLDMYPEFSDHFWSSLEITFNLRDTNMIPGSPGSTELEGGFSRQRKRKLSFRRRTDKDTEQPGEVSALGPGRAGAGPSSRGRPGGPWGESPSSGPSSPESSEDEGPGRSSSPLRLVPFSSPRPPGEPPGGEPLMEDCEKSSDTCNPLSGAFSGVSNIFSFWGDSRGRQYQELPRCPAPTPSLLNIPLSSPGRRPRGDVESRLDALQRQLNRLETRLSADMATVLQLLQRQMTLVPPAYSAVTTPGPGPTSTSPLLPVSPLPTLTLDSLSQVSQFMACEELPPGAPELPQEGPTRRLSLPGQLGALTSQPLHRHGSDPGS
Sequence of Cytochrome P450 3A4 (P08684 whole entry): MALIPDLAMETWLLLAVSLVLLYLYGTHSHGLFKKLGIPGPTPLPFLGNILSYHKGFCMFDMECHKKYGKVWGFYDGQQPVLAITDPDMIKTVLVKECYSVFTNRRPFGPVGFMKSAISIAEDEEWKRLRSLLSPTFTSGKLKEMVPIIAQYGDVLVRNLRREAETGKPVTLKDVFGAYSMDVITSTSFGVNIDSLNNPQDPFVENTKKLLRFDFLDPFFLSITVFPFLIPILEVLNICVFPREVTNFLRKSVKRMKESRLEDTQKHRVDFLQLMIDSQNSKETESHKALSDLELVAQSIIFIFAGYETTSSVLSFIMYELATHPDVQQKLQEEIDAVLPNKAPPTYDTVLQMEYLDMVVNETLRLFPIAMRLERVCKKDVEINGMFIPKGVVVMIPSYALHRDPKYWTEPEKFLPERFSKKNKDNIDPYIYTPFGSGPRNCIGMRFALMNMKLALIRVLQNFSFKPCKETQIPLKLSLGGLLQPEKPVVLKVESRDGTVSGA

In the case of `CC1=C(c2cccc(O)c2)[C@H](c2ccc(OCCN3CC(CF)C3)cc2)Oc2ccc(O)cc21`, the half-maximal inhibitory concentration (IC50) in data set [1] was > 10 µM; in data set [3], > 10 µM; in data set [5], 4.6 µM. In addition, in data set [2], the Activity entry is “Non-Toxic”. The molecule further came in with an AUC at 24 h in data set [4] of 6900 ng·h/mL. Also, the result in data set [6] was inactive. In addition, the inhibition entry in data set [7] and in data set [8] was “inactive” throughout.

(Values after ChEMBL document CHEMBL4330143, “Maximizing ER-α Degradation Maximizes Activity in a Tamoxifen-Resistant Breast Cancer Model: Identification of GDC-0927” (ACS Med Chem Lett, 2019).)
